From ChEMBL document CHEMBL3872218, “Synthesis and T-type calcium channel-blocking effects of aryl(1,5-disubstituted-pyrazol-3-yl)methyl sulfonamides for neuropathic pain treatment” (Eur J Med Chem, 2016)

Assays:
Rattus norvegicus [1] = assay: Antineuropathic pain activity in rat spinal nerve ligation model assessed as effect on cold allodynia by measuring frequency of paw withdrawal at 100 mg/kg, po measured at 1 hr relative to gabapentin; assay type: functional
Outline: (§1)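 Spinal nerve ligation rats tested 2 weeks after nerve surgery, 100 mg/kg oral, n = 4 per group. Behaviour re-tested at 1, 3 and 5 h after dosing. Mechanical allodynia: von Frey filament applied five times, every 3–4 s, to the hind paw on a wire mesh floor. Cold allodynia: acetone applied to the plantar hind paw on a metal mesh floor.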

[2] = Drug uptake in Sprague-Dawley rat brain at 10 mg/kg, iv at 2 hrs post dose; assay type: ADME, organism-based; conditions: read-out: Drug uptake
[3] = Oral bioavailability in Sprague-Dawley rat at 10 mg/Kg; assay type: ADME, organism-based; conditions: in vivo
[4] = Total clearance in Sprague-Dawley rat at 10 mg/kg, iv; assay type: ADME, organism-based; conditions: in vivo
Rattus norvegicus [5] = assay: Antineuropathic pain activity in rat spinal nerve ligation model assessed as effect on cold allodynia by measuring frequency of paw withdrawal at 100 mg/kg, po measured at 5 hrs relative to gabapentin; assay type: functional; outline: as §1
Rattus norvegicus [6] = assay: Antineuropathic pain activity in rat spinal nerve ligation model assessed as effect on cold allodynia by measuring frequency of paw withdrawal at 100 mg/kg, po measured at 1 hr relative to control; assay type: functional; outline: as §1
CYP2C9 = CYP2C9 (Homo sapiens, UniProt P11712); assay: Inhibition of human CYP2C9 assessed as remaining activity at 10 uM using vivid CYP450 substrate measured after 15 mins by fluorescence assay relative to sulfaphenazol; assay type: ADME; conditions: probe vivid CYP450 substrate, read-out: Activity
Outline: (§2)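 Vivid fluorescence CYP assay: test compound at […] in water, mixed with BACULOSOMES master pre-mix and regeneration system, preincubated 15 min at 37 °C. Reaction started with Vivid substrate and NADPH. Remaining activity read by fluorescence as % of control, triplicate, mean ± SD. Isoform-specific reference inhibitors: α-naphthoflavone (1A2), sulfaphenazole (2C9), quinidine (2D6), ketoconazole (3A4).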

[7] = Drug excretion in Sprague-Dawley rat at 10 mg/kg, iv; assay type: ADME, organism-based; conditions: in vivo, read-out: Drug excretion
[8] = AUClast in Sprague-Dawley rat at 10 mg/kg, iv; assay type: ADME, organism-based; parameters: dose 10 mg/kg, time 0 - last, route intravenous; conditions: in vivo
[9] = AUC (0 to infinity) in Sprague-Dawley rat at 10 mg/kg, iv; assay type: ADME, organism-based; parameters: dose 10 mg/kg, route intravenous, time infinity; conditions: in vivo
[10] = Inhibition of N-type Ca2+ channel (unknown origin) by whole-cell patch clamp method; conditions: Homo sapiens
Rattus norvegicus [11] = assay: Antineuropathic pain activity in rat spinal nerve ligation model assessed as effect on cold allodynia by measuring frequency of paw withdrawal at 100 mg/kg, po measured at 5 hrs relative to control; assay type: functional; outline: as §1
Rattus norvegicus [12] = assay: Antineuropathic pain activity in rat spinal nerve ligation model assessed as effect on mechanical allodynia by measuring frequency of paw withdrawal at 100 mg/kg, po measured at 1 hr relative to gabapentin; assay type: functional; outline: as §1
CYP1A2 = biological target: T1, CYP1A2 (Homo sapiens, UniProt P05177); assay: Inhibition of human CYP1A2 assessed as remaining activity at 10 uM using vivid CYP450 substrate measured after 15 mins by fluorescence assay relative to alpha-naphthoflavon; assay type: ADME; conditions: probe vivid CYP450 substrate, read-out: Activity; outline: as §2
T1 sequence (P05177 whole entry): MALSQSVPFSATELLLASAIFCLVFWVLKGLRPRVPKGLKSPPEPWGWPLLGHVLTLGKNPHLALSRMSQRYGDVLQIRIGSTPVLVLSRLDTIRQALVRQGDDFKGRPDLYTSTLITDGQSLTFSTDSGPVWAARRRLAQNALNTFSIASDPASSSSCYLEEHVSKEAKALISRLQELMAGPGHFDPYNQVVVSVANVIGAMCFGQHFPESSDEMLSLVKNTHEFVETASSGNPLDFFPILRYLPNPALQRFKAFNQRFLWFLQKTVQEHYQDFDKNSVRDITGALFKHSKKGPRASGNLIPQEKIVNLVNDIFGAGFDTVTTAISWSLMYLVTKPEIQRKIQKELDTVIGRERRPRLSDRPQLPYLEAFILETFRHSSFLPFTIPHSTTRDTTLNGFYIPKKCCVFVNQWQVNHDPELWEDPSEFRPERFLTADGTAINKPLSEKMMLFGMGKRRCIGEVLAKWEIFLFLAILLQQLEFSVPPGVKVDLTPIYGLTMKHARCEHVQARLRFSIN

[13] = Drug excretion in Sprague-Dawley rat at 10 mg/kg, po; assay type: ADME, organism-based; conditions: in vivo, read-out: Drug excretion
[14] = Tmax in Sprague-Dawley rat at 10 mg/kg, po; assay type: ADME, organism-based; conditions: in vivo
[15] = biological target: Voltage-dependent T-type calcium channel subunit alpha-1G (Homo sapiens, UniProt O43497); assay: Inhibition of Cav3.1 alpha1G (unknown origin) expressed in HEK293 cells by whole-cell patch clamp method; assay type: cell-based
Sequence of Voltage-dependent T-type calcium channel subunit alpha-1G (O43497 whole entry): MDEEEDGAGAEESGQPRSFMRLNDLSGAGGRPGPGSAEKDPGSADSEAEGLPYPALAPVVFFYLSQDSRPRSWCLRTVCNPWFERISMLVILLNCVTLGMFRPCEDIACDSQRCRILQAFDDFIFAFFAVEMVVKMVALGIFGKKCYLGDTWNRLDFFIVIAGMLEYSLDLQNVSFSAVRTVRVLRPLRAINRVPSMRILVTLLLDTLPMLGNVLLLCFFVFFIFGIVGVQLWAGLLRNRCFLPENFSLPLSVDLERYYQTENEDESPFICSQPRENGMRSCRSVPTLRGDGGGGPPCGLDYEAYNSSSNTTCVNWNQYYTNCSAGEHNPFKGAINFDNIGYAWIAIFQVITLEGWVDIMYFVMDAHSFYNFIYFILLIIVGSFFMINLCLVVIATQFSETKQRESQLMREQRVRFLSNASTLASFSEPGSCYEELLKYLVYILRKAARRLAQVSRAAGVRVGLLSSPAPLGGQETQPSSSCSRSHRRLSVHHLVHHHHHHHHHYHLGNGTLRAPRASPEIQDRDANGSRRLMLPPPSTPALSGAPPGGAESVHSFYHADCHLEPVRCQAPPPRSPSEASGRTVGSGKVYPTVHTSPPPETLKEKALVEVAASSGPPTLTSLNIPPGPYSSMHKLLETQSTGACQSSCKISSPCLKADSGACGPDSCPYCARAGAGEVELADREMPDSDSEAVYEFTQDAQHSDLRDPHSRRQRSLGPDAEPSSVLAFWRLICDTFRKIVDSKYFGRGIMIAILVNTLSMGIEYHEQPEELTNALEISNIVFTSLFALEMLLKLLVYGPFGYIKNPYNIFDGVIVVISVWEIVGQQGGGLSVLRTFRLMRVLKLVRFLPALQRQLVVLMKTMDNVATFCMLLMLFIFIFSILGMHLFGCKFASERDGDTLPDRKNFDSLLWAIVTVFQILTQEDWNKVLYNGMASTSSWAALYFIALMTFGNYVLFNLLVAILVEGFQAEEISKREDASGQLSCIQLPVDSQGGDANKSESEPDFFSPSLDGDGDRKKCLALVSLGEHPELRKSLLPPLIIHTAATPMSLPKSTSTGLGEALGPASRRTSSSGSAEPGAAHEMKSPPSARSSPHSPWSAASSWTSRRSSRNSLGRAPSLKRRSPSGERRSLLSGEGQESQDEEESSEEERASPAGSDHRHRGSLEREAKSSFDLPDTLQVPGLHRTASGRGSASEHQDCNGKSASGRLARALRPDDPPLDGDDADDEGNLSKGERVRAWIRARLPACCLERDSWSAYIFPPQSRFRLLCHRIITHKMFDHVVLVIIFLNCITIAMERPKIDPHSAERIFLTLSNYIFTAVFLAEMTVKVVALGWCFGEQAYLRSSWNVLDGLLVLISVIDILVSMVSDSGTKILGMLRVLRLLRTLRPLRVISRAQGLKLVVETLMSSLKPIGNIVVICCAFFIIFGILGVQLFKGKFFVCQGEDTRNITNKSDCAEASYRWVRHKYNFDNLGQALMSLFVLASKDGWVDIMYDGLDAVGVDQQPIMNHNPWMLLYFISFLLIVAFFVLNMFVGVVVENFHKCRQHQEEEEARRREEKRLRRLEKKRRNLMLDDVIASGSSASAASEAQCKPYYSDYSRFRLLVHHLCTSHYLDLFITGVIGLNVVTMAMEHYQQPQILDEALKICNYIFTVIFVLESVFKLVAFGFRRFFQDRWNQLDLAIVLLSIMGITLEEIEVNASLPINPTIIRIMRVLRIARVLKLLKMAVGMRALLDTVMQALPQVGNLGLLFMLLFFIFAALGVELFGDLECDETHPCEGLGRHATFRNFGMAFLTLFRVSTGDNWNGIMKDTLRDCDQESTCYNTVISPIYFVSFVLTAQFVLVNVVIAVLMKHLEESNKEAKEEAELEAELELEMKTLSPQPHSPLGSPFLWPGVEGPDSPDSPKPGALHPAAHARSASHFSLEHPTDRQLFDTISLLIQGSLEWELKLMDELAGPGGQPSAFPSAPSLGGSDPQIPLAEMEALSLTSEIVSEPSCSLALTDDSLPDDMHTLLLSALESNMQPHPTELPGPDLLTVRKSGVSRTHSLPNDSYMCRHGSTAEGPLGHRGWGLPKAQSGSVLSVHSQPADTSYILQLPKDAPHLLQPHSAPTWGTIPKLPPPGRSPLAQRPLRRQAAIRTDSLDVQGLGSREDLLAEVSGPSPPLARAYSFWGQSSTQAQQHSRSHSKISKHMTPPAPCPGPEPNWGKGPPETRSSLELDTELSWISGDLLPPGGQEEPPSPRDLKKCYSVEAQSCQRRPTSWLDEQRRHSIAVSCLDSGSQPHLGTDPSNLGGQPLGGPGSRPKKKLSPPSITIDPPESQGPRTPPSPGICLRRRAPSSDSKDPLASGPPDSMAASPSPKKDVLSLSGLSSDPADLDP
Outline: (§3)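 Whole-cell patch clamp on HEK293 cells expressing Cav3.1 or Cav3.2. T-type currents evoked every 15 s by a 50-ms step from −100 mV to −30 mV. External solution (mM): 140 NaCl, 2 CaCl₂, 10 HEPES, 10 glucose, pH 7.4.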

Rattus norvegicus [16] = assay: Antineuropathic pain activity in rat spinal nerve ligation model assessed as effect on mechanical allodynia by measuring frequency of paw withdrawal at 100 mg/kg, po measured at 3 hrs relative to control; assay type: functional; outline: as §1
[17] = Drug uptake in Sprague-Dawley rat brain at 10 mg/kg, po at 2 hrs post dose; assay type: ADME, organism-based; conditions: read-out: Drug uptake
Homo sapiens = organism: Homo sapiens; assay: Inhibition of N-type Ca2+ channel (unknown origin) at 10 uM by whole-cell patch clamp method relative to control
[18] = Metabolic stability in human liver microsomes assessed as compound remaining at 1 uM in presence of NADPH as cofactor by LC-MS/MS method; assay type: ADME; conditions: read-out: Stability
Outline: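 Pooled mixed-gender human liver microsomes incubated with compound at 37 °C with NADPH as cofactor. Result given as % parent compound remaining.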

[19] = biological target: T2, Voltage-dependent T-type calcium channel subunit alpha-1H (Homo sapiens, UniProt O95180); assay: Inhibition of Cav3.2 alpha1H (unknown origin) expressed in HEK293 cells by whole-cell patch clamp method; assay type: cell-based; outline: as §3
T2 sequence (O95180 whole entry): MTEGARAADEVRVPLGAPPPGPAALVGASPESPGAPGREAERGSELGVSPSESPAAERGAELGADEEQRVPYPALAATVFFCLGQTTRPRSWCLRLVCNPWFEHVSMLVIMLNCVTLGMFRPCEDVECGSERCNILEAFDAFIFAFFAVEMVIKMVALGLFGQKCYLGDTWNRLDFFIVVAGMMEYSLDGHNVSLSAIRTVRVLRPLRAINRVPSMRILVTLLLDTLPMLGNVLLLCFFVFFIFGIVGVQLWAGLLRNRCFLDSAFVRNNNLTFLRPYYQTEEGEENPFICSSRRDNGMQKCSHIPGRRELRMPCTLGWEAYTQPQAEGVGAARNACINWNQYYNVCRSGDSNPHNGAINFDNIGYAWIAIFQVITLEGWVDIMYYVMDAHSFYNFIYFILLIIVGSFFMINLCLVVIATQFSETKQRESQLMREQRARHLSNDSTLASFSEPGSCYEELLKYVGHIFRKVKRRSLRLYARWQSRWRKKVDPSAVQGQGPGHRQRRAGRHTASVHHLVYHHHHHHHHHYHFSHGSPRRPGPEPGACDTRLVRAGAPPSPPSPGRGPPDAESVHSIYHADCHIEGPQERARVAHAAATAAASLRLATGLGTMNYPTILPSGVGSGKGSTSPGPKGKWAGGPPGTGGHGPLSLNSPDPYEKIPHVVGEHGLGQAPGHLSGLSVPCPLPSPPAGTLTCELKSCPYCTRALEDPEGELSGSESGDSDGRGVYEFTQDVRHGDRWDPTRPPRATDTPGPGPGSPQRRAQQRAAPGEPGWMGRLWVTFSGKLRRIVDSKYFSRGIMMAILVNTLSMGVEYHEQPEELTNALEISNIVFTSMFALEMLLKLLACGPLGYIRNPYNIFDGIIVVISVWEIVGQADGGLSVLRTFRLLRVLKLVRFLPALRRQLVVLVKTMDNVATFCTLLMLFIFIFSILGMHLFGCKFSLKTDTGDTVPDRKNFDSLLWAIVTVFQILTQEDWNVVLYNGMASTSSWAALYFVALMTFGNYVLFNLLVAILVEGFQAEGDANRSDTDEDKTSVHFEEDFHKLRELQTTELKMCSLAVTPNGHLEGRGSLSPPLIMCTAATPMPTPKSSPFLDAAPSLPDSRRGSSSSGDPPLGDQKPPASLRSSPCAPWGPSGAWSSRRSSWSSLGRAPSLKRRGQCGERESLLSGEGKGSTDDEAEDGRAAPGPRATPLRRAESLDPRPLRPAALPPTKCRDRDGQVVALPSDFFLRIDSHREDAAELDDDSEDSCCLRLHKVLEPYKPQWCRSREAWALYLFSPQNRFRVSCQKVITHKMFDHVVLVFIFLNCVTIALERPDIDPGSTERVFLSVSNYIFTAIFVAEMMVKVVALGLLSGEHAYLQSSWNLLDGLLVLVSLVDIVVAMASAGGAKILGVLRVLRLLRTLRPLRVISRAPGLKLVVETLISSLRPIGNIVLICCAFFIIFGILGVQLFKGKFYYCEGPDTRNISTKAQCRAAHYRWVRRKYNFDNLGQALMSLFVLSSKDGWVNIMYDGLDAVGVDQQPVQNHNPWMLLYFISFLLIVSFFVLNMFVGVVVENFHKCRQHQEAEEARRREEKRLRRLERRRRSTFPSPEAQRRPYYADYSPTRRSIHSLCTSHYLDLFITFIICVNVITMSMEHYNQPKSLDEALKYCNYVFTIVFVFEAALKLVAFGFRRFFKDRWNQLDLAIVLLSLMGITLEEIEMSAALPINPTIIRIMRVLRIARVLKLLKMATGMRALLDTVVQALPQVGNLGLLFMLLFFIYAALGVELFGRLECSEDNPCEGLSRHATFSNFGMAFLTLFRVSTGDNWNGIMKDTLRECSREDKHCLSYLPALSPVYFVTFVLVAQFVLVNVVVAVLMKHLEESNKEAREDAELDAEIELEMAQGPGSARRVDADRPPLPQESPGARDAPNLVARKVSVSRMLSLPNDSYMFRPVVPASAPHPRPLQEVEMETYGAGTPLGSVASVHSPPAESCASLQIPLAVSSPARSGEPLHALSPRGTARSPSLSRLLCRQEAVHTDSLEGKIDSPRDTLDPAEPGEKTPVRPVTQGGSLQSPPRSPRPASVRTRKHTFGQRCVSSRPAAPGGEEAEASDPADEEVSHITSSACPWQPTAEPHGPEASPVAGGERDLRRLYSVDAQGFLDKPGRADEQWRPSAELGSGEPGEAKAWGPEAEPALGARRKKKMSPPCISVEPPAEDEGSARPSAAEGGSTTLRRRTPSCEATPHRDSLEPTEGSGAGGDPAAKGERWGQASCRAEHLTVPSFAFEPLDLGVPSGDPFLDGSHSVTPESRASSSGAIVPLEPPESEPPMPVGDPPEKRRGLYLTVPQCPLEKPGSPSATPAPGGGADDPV

[20] = biological target: T2, Voltage-dependent T-type calcium channel subunit alpha-1H; assay: Inhibition of Cav3.2 alpha1H (unknown origin) expressed in HEK293 cells assessed as decrease in KCl-induced depolarization mediated intracellular Ca2+ level at 10 uM by fluo3/AM based high throughput screening assay relative to control; assay type: cell-based
Outline: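 HEK293 cells stably expressing Cav3.1 or Cav3.2 plated at 4 × 10⁴ cells/well and used the next day. Loaded 60 min at room temperature with […] fluo3/AM plus 0.001% Pluronic F-127 in HEPES-buffered saline (1.8 mM CaCl₂, pH 7.4). Ca²⁺ fluorescence read on FDSS6000 as % inhibition, compound at […].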

Rattus norvegicus [21] = assay: Antineuropathic pain activity in rat spinal nerve ligation model assessed as effect on mechanical allodynia by measuring frequency of paw withdrawal at 100 mg/kg, po measured at 3 hrs relative to gabapentin; assay type: functional; outline: as §1
[22] = Plasma concentration in Sprague-Dawley rat at 10 mg/kg, po at 2 hrs post dose; assay type: ADME, organism-based
[23] = Ratio of drug level in brain to plasma in Sprague-Dawley rat at 10 mg/kg, po at 2 hrs post dose; assay type: ADME, organism-based; conditions: read-out: BPR
Rattus norvegicus [24] = assay: Antineuropathic pain activity in rat spinal nerve ligation model assessed as effect on mechanical allodynia by measuring frequency of paw withdrawal at 100 mg/kg, po measured at 5 hrs relative to control; assay type: functional; outline: as §1

## CC(C)Cc1cc(CNS(=O)(=O)c2cccc(F)c2)nn1-c1ccccc1
Rattus norvegicus [1]
  MPE: 202.07%
[2]
  concentration at 2 h: 366 ng/mL
[3]
  bioavailability: 8.3%
[4]
  clearance: 83.8 mL/min/kg
Rattus norvegicus [5]
  MPE: 185.11%
Rattus norvegicus [6]
  MPE: 88.93%
CYP2C9
  activity at 0.25 h, 10 µM: 30.4%
[7]
  dose excreted: 0%
[8]
  AUC(0-t): 2010 ng·h/mL
[9]
  AUC(0-inf): 2020 ng·h/mL
[10]
  IC50: 14.5 µM
Rattus norvegicus [11]
  MPE: 80.82%
Rattus norvegicus [12]
  MPE: 14.78%
CYP1A2
  activity at 0.25 h, 10 µM: 45.6%
[13]
  dose excreted: 0%
[14]
  Tmax: 1.1 h
[15]
  IC50: 3.2 µM
Rattus norvegicus [16]
  MPE: 29.68%
[17]
  concentration at 2 h: 8.6 ng/mL
Homo sapiens
  inhibition: 55.6%
[18]
  remaining at 1 µM: 1.72%
[19]
  IC50: 2.08 µM
[20]
  inhibition: 62.7%
Rattus norvegicus [21]
  MPE: 52.13%
[22]
  concentration at 2 h: 50 ng/mL
[23]
  Kp at 2 h: 0.19
Rattus norvegicus [24]
  MPE: 19.48%
